Here are results for 8 molecules from PMC6911266 (Nature, 2019).

“And” between values parts separate entries of the source, which are not always exact repeats. Identical values can stand only once. Like-named read-outs stand apart in the source and are kept apart here.

Data set [1] concerns the target T1, PfCRT 7G8 (Plasmodium falciparum, UniProt W7FI62).
T1 sequence (W7FI62 1-424): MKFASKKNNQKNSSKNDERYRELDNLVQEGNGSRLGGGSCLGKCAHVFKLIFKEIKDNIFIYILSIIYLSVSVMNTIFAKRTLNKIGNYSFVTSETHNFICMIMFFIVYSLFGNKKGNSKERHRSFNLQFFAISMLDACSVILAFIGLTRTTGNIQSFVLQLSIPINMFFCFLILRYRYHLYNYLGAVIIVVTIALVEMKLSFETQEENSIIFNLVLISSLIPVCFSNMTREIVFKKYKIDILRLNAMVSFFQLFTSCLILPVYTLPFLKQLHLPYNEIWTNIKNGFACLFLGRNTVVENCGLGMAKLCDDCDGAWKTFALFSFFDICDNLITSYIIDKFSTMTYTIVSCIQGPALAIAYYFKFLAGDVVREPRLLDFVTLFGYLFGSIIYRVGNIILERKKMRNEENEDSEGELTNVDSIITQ
In kind it is biochemical.

Data set [2] deals with T1, PfCRT 7G8. Briefly: Scintillation proximity assay. In kind it is binding. The following applies: for competition of [3H]-Arg binding (in words): 125 nM [3H]-Arg, 1 μM CQ or PPQ, 0.1 μM amodiaquine, 1 mM Arg, Lys or Leu. In general terms: In a scintillation proximity assay essentially only radioactivity close to the scintillant gives light.
In data set [3] the test system is P. falciparum Dd2^Dd2 parasite line. The data set can be described thus: Parasite drug susceptibility assay. In kind it is cell-based, Plasmodium falciparum. The following applies: 72 h, asynchronous asexual blood stages. The method in brief:
(§1)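 Asynchronous asexual blood-stage parasites were seeded at 0.3% parasitemia and 1% hematocrit into 2-fold, 10-point test compound dilutions. Incubation was 72 h at 37°C under 5% O2/5% CO2/90% N2. Final parasitemia was read by flow cytometry. IC50 came from nonlinear regression, 4 independent assays in duplicate, with two-tailed Mann-Whitney U tests.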

In data set [4] the test system is P. falciparum 7G8^7G8 parasite line. Briefly: Parasite drug susceptibility assay. The data set is classed as cell-based, Plasmodium falciparum. The following applies: 72 h, asynchronous asexual blood stages. The method in brief: as §1
The test system of data set [5] is P. falciparum 7G8^7G8+F145I parasite line. The data set can be described thus: Parasite drug susceptibility assay. The following applies: 72 h, asynchronous asexual blood stages. The data set is classed as cell-based, Plasmodium falciparum. The method in brief: as §1
The subject of data set [6] is P. falciparum 7G8^7G8+C350R parasite line. The data set can be described thus: Parasite drug susceptibility assay. The data set is classed as cell-based, Plasmodium falciparum. The conditions noted are these: 72 h, asynchronous asexual blood stages. The method in brief:
as §1

Data set [7] concerns P. falciparum WT (3D7) parasite line. Briefly: Parasite drug susceptibility assay. In kind it is cell-based, Plasmodium falciparum. The following applies: 72 h, asynchronous asexual blood stages. The method in brief: as §1
In another data set the target is T2, PfCRT 7G8+C289A (Plasmodium falciparum, UniProt W7FI62, C289A).
T2 sequence (W7FI62 1-424 C289A): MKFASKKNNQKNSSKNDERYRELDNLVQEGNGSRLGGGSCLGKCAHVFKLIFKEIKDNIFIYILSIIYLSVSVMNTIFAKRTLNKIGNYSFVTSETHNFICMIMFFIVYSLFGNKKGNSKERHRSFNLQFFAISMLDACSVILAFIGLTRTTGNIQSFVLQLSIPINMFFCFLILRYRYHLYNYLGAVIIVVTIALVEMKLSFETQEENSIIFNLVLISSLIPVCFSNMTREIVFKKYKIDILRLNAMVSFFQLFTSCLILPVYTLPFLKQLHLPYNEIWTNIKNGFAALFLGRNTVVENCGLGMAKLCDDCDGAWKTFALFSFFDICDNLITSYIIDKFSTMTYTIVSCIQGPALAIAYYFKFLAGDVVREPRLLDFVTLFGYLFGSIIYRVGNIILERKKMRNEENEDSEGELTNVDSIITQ
The data set can be described thus: Transport. The data set is classed as biochemical. The following applies: read-out: IC50 (concentration yielding half-maximal reduction of [3H]-CQ transport); 100 nM [3H]-CQ, 1 min. The method in brief:
(§2)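 Proteoliposomes with the PfCRT variant (40 ng PfCRT per assay) have a lumen of 100 mM KPi, pH 7.5, with 2 mM β-mercaptoethanol. They are diluted into 100 mM Tris/Mes, pH 5.5, with 100 nM [3H]-CQ (5.45 Ci/mmol) and increasing β-mercaptoethanol, and uptake runs for 1 min. Values are corrected for mock uptake on nitrocellulose filters and for control liposomes lacking PfCRT. IC50 is the β-mercaptoethanol concentration halving transport.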

The target in another data set is T3, PfCRT 7G8+C301A (Plasmodium falciparum, UniProt W7FI62, C301A).
T3 sequence (W7FI62 1-424 C301A): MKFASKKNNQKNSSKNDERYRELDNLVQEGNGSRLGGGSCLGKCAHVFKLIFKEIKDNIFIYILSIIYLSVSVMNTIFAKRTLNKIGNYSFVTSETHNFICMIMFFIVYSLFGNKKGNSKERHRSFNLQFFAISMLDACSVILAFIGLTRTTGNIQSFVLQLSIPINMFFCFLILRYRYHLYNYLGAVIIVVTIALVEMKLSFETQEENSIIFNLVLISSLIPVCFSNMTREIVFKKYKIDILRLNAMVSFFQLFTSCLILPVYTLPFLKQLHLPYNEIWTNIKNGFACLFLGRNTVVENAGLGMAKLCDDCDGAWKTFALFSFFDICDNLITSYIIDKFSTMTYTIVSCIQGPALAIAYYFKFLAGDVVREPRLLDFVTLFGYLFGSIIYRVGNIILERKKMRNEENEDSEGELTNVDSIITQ
The data set can be described thus: Transport. The data set is classed as biochemical. The method in brief:
as §2

The target in data set [8] is T4, Plasmodium falciparum chloroquine resistance transporter PfCRT, 7G8 isoform (Plasmodium falciparum (isolate 7G8), UniProt W7FI62). Briefly: radioligand binding.
Data set [9] addresses T4, Plasmodium falciparum chloroquine …. Briefly: radioligand binding. The source holds these as a separate data set.
Data set [10] has the same target. Briefly: radioligand binding. This is another data set of the same source.
Substrate in data set [11]: N=C(N)NCCC[C@H](N)C(=O)O
Briefly: cells, lysate or membranes named.

Where [12] appears, read: read-out: IC50 (concentration yielding half-maximal reduction of [3H]-CQ transport), 100 nM [3H]-CQ, 1 min.

As for `N=C(N)NCCC[C@H](N)C(=O)O` [Arg, arginine], the “Vmax, transport in proteoliposomes” value at PfCRT 7G8 [1] (initial rates over 3 s, Michaelis-Menten fit) came out at 190 nmol/mg/min. The “time course of uptake (in words)” value on PfCRT 7G8 [1] (pH gradient 5.5–7.5 and membrane potential (valinomycin)) is listed as “maximal within one minute”. Further, the “competition of [3H]-Arg binding (in words)” value at PfCRT 7G8 [2] is reported as “effectively competed”. Further, the EC50 – broadly, the concentration needed to bring the measured effect to its halfway point – on PfCRT 7G8 [2] (half-maximal binding constant (EC50) of [3H]-Arg binding, SPA, isotopic dilution of 125 nM [3H]-Arg with non-radiolabeled Arg) is ~400 µM and 397 µM.
Regarding `CCN(CC)Cc1cc(Nc2ccnc3cc(Cl)ccc23)ccc1O` [amodiaquine], the “competition of [3H]-Arg binding (in words)” value at PfCRT 7G8 [2] is listed as “effectively competed”.
Still for that read-out and setting: in the case of `NCCCC[C@H](N)C(=O)O` [lysine] it was “effectively competed”.
With `CCNCCCC(C)Nc1ccnc2cc(Cl)ccc12` (stereo not drawn) [md-CQ, monodesethyl-chloroquine], the IC50 in data set [3] worked out at 1.8 ± 0.199 µM; in data set [4] it was 0.919 ± 0.125 µM; in data set [5] it was 0.0478 ± 0.0025 µM; in [6] it was 0.0365 ± 0.002 µM; in [7], 0.0486 ± 0.0031 µM.
In the case of `COc1ccc(CCN(C)CCCC(C#N)(c2ccc(OC)c(OC)c2)C(C)C)cc1OC` (stereo not drawn) [verapamil], the “inhibition of [3H]-CQ and [3H]-Arg uptake (in words)” value against PfCRT 7G8 [1] was “partial to strong inhibition”.
As to `OCCS` [β-mercaptoethanol], the IC50 on PfCRT 7G8 [1] (setting [12]) was determined as 1240 ± 140 µM; at PfCRT 7G8+C289A, 2580 ± 390 µM; at PfCRT 7G8+C301A (setting [12]), 4170 ± 160 µM. Further, the “remaining [3H]-CQ transport activity” value at PfCRT 7G8+C301A (compared to the activity in the absence of the reducing agent) is given as 60.2 ± 8.2%.

B1: Fab CTC (Fab, V domains shown)
VH: EVQLVESGGGLVQPGGSLRLSCAASGFNVSYSYIHWVRQAPGKGLEWVASIYPYSGYTSYADSVKGRFTISADTSKNTAYLQMNSLRAEDTAVYYCARYGSNYSFWYRGSSVTYAIDYWGQGTLVTVSS
VL: DIQMTQSPSSLSASVGDRVTITCRASQSVSSAVAWYQQKPGKAPKLLIYSASSLYSGVPSRFSGSRSGTDFTLTISSLQPEDFATYYCQQSSTWPITFGQGTKVEIK
For the molecule B1, the IC50 in data set [8] was 0.15 µM; in [9], 0.2 µM; in [10], 0.18 µM.

B2: PfCRT 7G8 (Plasmodium falciparum 7G8) (protein)
chain: MKFASKKNNQKNSSKNDERYRELDNLVQEGNGSRLGGGSCLGKCAHVFKLIFKEIKDNIFIYILSIIYLSVSVMNTIFAKRTLNKIGNYSFVTSETHNFICMIMFFIVYSLFGNKKGNSKERHRSFNLQFFAISMLDACSVILAFIGLTRTTGNIQSFVLQLSIPINMFFCFLILRYRYHLYNYLGAVIIVVTIALVEMKLSFETQEENSIIFNLVLISSLIPVCFSNMTREIVFKKYKIDILRLNAMVSFFQLFTSCLILPVYTLPFLKQLHLPYNEIWTNIKNGFACLFLGRNTVVENCGLGMAKLCDDCDGAWKTFALFSFFDICDNLITSYIIDKFSTMTYTIVSCIQGPALAIAYYFKFLAGDVVREPRLLDFVTLFGYLFGSIIYRVGNIILERKKMRNEENEDSEGELTNVDSIITQ
Consider B2, for which, in data set [11], the Km – broadly, the substrate concentration at which the rate is half of its maximum – was 1.30 ± 0.20 µM and the Vmax (commonly the top rate of the reaction or transport when substrate is in excess) was 189.2 ± 9.1 nmol/mg/min.
